# STAT3 activator: activators of IL-6 induced STAT3 signaling. AID 871. hit rate 0.91% among 190,000. activation (% of control), % at 5.6 µM. U3A cells, IL-6 STAT3-luciferase reporter, luminescence; 100% = signal with IL-6 EC80 alone;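 active means activation above the screen-wide mean of compound activation plus 3 SD, cut at about 130% in these data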
#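 Test system: Human STAT1-deficient U3A cells with stable STAT3-luciferase reporter | Also added: Interleukin-6, 33 ng/mL | Timing: Compound pre-incubation 1 h before IL-6, then 6 h stimulation at 37 °C | Technique: Luciferase reporter luminescence | Read-out: Percent of IL-6-only median luminescence | Benchmarks: IL-6-only wells as 100% reference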
# STAT1 inh: inhibitors of IFN-gamma induced STAT1 signaling; inhibition, % at 5.5 µM; hit rate 0.35% among 200,000; NIH 3T3 STAT1-luciferase reporter, luminescence;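 active means inhibition above a set limit, the mean inhibition across all tested compounds plus 3 SD, cut at about 34% in these data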
# APP 5'UTR act: APP 5'UTR luciferase reporter activation | SH-SY5Y APP 5'UTR luciferase reporter, luminescence; zero percent = DMSO vehicle wells | activation, % at 2 µM | hit rate 1% among 190,000;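 active means activation above a set limit, based on mean plus 3 SD of controls, cut at about 140% in these data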
# STAT3 inh-1: reduces IL-6 driven STAT3 reporter signal; U3A cells, IL-6 STAT3-luciferase reporter, luminescence; host cell line lacks STAT1; inhibition, % at 5.5 µM; hit rate 0.89% among 190,000;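 active means inhibition above the mean inhibition across all screened compounds plus 3 SD, cut at about 44% in these data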
# STAT1 activator: activators of IFN-gamma induced STAT1 signaling; AID 932; hit rate 2.6% among 200,000; activation (% of control), % at 5.5 µM; NIH 3T3 STAT1-luciferase reporter, luminescence; 100% = IFN-gamma alone, no compound;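 active means activation above the screen-wide mean activation plus 3 SD, cut at about 130% in these data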
# NF-kB expr up: compounds increasing NF-kB expression in human neuronal cells. NF-kB reporter expression; stronger effect = higher value. fold change at 12.5 µM. AID 1239. hit rate 1.6% among 190,000; in the data active means fold change above about 3.3
# STAT3 inh-2: STAT3 inhibition, confirmation assay; AID 1265; shares compounds with STAT3 inh-1; U3A cells, IL-6 STAT3 luciferase reporter, luminescence; cell line lacks STAT1; inhibition, % at 5.7 µM; hit rate 45% among 1,200;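 active means inhibition above the hit cutoff computed for the primary STAT3 screen, cut at about 44% in these data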
# NFkB inh 2: NF-kappaB inhibition in STAT3 inhibitor counter-screen; shares compounds with STAT3 inh-1; AID 1308; hit rate 36% among 1,200; inhibition, % at 5.7 µM; HEK293T NF-kB luciferase reporter, TNF-alpha induced;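 active means inhibition above the mean of solvent-only control wells plus 3 SD, cutoff set per campaign, cut at about 13% in these data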
# STAT1 inh STAT3c: inhibits STAT1, counter-screen to STAT3 inhibitors; shares compounds with STAT3 inh-1; NIH 3T3 STAT1-luciferase reporter, IFN-gamma induced, luminescence; inhibition, % at 5.7 µM; hit rate 27% among 1,200; AID 1317;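 active means inhibition above the mean plus 3 SD of solvent-only control wells, limit set per screening run, cut at about 16% in these data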
# A number is an active result; - = inactive; . = no result shown. This is a sample that favours compounds with a hit; in the whole collection about 4.9% have one here.
SMILES,STAT3 activator,STAT1 inh,APP 5'UTR act,STAT3 inh-1,STAT1 activator,NF-kB expr up,others
CNC(=O)Oc1cccc(-c2cn3cc(Cl)ccc3n2)c1,-,-,170,92,-,8.2,STAT3 inh-2=82;NFkB inh 2=-;STAT1 inh STAT3c=-
CN1/C(=C\C=C\C2=[N+](C)c3ccc4ccccc4c3C2(C)C)C(C)(C)c2ccccc21,-,72,-,103,-,-,
C[C@H]1CCC/C=C/C2C[C@H](O)CC2[C@H](O)/C=C/C(=O)O1 (stereo partly specified),-,46,-,93,-,-,
O=c1[nH]c(=S)n(-c2ccccc2)c(O)c1/C=N/N1CCOCC1,-,-,-,-,-,-,
CC(C)c1oc(=O)cc2c1[C@@H](O)[C@H]1OC(=O)[C@@]3(C)CC[C@@H](O)[C@@]2(C)C13 (stereo partly specified),-,-,-,-,-,3.3,
Nc1c2c(nc3sc4c(c13)CCCC4)CCCCC2,-,-,-,-,-,3.8,
Nc1c2c(nc3sc4c(c13)CCCC4)CCCC2,-,-,-,-,-,-,
CC1CC(C)CN(CC(=O)c2ccc(OC(F)F)cc2)C1 (stereo unspecified),-,-,-,-,-,-,
CCOC(=O)c1cc2c(cn1)[nH]c1ccccc12,-,-,-,-,-,-,
O=C(c1cc(-c2ccccc2)on1)N1CCC2(CC1)OCCO2,-,-,-,-,137,5.2,
C[N+]12CCC(CC1)C(C(O)(c1ccccc1)c1cccs1)C2 (stereo unspecified),-,-,-,-,-,4.1,
CCC(C)n1c(C)cc(C(N)=O)c1C (stereo unspecified),-,-,-,-,-,-,
Cc1cccc(N2C(=O)NC(=O)/C(=C\c3cccn3-c3ccc(Cl)cc3)C2=O)c1,-,34,-,-,-,-,
Clc1ccccc1Nc1ncnc(-n2cccc2)n1,-,-,-,-,136,-,
O=C(COc1ccc2ccccc2c1)N1CCN(Cc2c[nH]c3ccccc23)CC1,-,-,-,-,-,-,
Cc1cccc(NC(=S)N2CC3CC(C2)c2cccc(=O)n2C3)c1C (stereo unspecified),-,-,-,-,-,-,
c1ccc(-c2nc(N3CCOCC3)s[n+]2-c2ccccc2)cc1,-,-,-,-,-,-,
CCOC(=O)C(=CNc1ccc(C(O)(C(=O)OCC)C(F)(F)F)cc1C)C(=O)OCC (stereo unspecified),-,-,-,-,-,-,
COc1ccc(N/N=C/c2c(O)n(-c3ccc(C)c(C)c3)c(=O)[nH]c2=O)cc1,-,-,-,48,-,-,STAT3 inh-2=-;NFkB inh 2=-;STAT1 inh STAT3c=-
O=C(c1cc2ccccn2n1)N1CCC2(CC1)OCCO2,-,-,-,-,-,-,
CN1C2CCC1CC(OC(=O)c1cc(Cl)cc(Cl)c1)C2 (stereo unspecified),-,-,-,-,-,-,
CNC(=O)Oc1ccc(-c2cn3cc(C)ccc3n2)cc1,-,82,-,106,-,5,
CCCCC1C(=O)NC(=S)NC1=O,-,-,-,-,-,-,
CN(C)/C=C/C(=O)C(Cl)(Cl)Cl,-,-,-,-,-,-,
CCOc1ccc(-n2c(O)c(N=Nc3ccc([N+](=O)[O-])cc3)c(=O)[nH]c2=O)cc1,-,-,-,-,-,-,
SMILES,STAT3 activator,STAT1 inh,APP 5'UTR act,STAT3 inh-1,STAT1 activator,NF-kB expr up,others
COc1ccc(NP(=O)(Nc2ccc(OC)cc2)Oc2ccccc2)cc1,-,-,-,-,-,-,
O=C(COc1ccc(Br)cc1)N1CCN(Cc2c[nH]c3ccccc23)CC1,135,-,-,-,-,-,
Cc1cc(C)cc(N2C(=O)NC(=O)/C(=C/c3cccn3-c3ccc(Cl)cc3)C2=O)c1,-,-,-,-,-,-,
COc1ccc(-c2nc3ccccc3c(=O)n2-c2ccc(OC)cc2)cc1,-,-,-,-,-,-,
CN1C(=O)NC(=O)/C(=C\C=C\c2ccccc2[N+](=O)[O-])C1=O,-,-,-,-,-,-,
CC(C)c1oc(=O)cc2c1[C@@H](O)[C@H]1OC(=O)[C@@]3(C)C[C@@H](O)[C@@H](O)[C@@]2(C)C13 (stereo partly specified),-,-,-,-,-,7,
Cc1nc2c(=O)n(C)c(=O)nc-2n(C)n1,-,92,-,107,-,-,
Cc1cc(C=C2C(=O)NC(=S)NC2=O)c(C)n1C1CCCC1,-,-,-,-,136,-,
CN1CCN(c2ncnc3ccc(Br)cc23)CC1,-,-,-,-,-,-,
CCn1nc(-c2ccccc2)nc2c(=O)n(C)c(=O)nc1-2,-,-,-,62,-,-,STAT3 inh-2=74;NFkB inh 2=49;STAT1 inh STAT3c=41
COc1ccc(P2(=O)Nc3ccccc3N2)cc1,-,-,171,-,-,-,
CNc1cc(Cl)c2nonc2c1[N+](=O)[O-],-,-,-,-,141,-,
O=P(O)(O)Cc1ccccc1OP(=O)(c1ccccc1)c1ccccc1,-,-,-,-,-,-,
O=C(Nc1ccncc1)c1cccn(Cc2ccccc2)c1=O,-,-,-,79,-,-,STAT3 inh-2=74;NFkB inh 2=17;STAT1 inh STAT3c=-
C[C@H]1CCC[C@H](O)CCCCCc2cc(O)cc(O)c2C(=O)O1,-,-,-,-,-,-,
COc1ccc(N/N=C/c2c(O)n(-c3cccc(C)c3)c(=O)[nH]c2=O)cc1,-,-,-,-,-,-,
COc1cc(C(=S)N2CCOCC2)cc(OC)c1OC(=O)Cc1ccccc1,-,-,-,-,-,-,
O=C(Nc1ccccc1)c1cccn(Cc2ccccc2)c1=O,-,-,-,-,132,-,
Cc1ccc2nc(N3CCN(C)CC3)[nH]c2c1,-,-,-,-,133,-,
CN1C(=O)/C(=C\c2ccc(N3CCCCC3)o2)C(=O)NC1=S,-,-,-,-,133,-,
CN(C)c1ccc(C(=O)c2ccc(N(C)C)cc2)cc1,-,-,.,-,134,-,
C/C(=N\N1CCN(C)CC1)c1c(O)[nH]c(=O)[nH]c1=O,-,-,-,-,-,-,
C=CCN1C(=O)/C(=C\c2ccc(N3CCOCC3)o2)C(=O)NC1=S,-,-,-,-,-,-,
Nc1ccccc1C(=O)OCc1ccc([N+](=O)[O-])cc1,-,-,-,-,136,-,
CC1CCC/C=C/C2CC(O)CC2C(O)/C=C/C(=O)O1 (stereo unspecified),-,53,-,89,-,-,
COc1ccc2nc(NC3=NCCN3)sc2c1,-,-,-,-,140,-,

# High-throughput results as filed in PubChem.
